# Publication PMC11015380 (Heliyon, 2024)
# Tests used:
# SNU1197 (G12D) = test: WST cell viability assay, SNU1197 cells; format: cell-based; conditions: 72 h, read-out: IC50 SNU1197 (G12D)
# Hek293 (Normal) = test: WST cell viability assay, Hek293 cells; format: cell-based; conditions: Homo sapiens, HEK293, 72 h, read-out: IC50 Hek293 (Normal)
# AsPC1 (G12D) = test: WST cell viability assay, AsPC1 cells; format: cell-based; conditions: Homo sapiens, ASPC1, 72 h, read-out: IC50 AsPC1 (G12D)
# AGS (G12D) = test: WST cell viability assay, AGS cells; format: cell-based; conditions: Homo sapiens, 72 h, read-out: IC50 AGS (G12D)
# [1] = molecular target: KRAS-GTP (active KRAS) in AGS cells (Homo sapiens, UniProt P01116, G12D); test: GST-RBD pulldown assay, AGS cells; format: cell-based; conditions: 5 or 7.5 μM, 24 h
# How it was run: (§1)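 AGS or MKN1 cells were exposed to DMSO or test compound (0, 5, 7.5 μM) for 24 h and lysed in 1X passive lysis buffer. Lysate (400 μg protein) was incubated overnight with glutathione–GST-RBD to capture GTP-bound KRAS. Pulled-down protein was immunoblotted with anti-KRAS antibody, and band intensity was quantified (n = 2).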
# AsPC1 tumor = test: In vivo antitumor efficacy study, AsPC1 xenograft; parameters: species or system female BALB/c nude mice; conditions: 15 mg/kg i.p. once daily for 14 days
# How it was run: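 Female BALB/c nude mice (5–6 weeks) received 5.0 × 10^6 AsPC1 cells s.c. into the right hind flank in PBS. At tumour volume >100 mm3, mice were randomised to vehicle or test compound at 15 mg/kg i.p. once daily for 14 days (10% DMSO, 40% PEG300, 5% Tween-80, 45% saline; 200 μL/mouse). Tumours were measured by caliper thrice weekly and body weight twice weekly. TGI (%) = (1 − RTVtreatment/RTVcontrol) × 100, with RTV relative to day 0.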
# [2] = test system: pERK, pAKT, pS6, cleaved PARP in AGS cells; test: Immunoblotting of KRAS downstream signals and PARP, AGS cells; format: cell-based; conditions: 5 or 7.5 μM, 24 h
# How it was run: (§2)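 Cells (3–5 × 10^5/well, 6-well plates) were grown overnight, then given DMSO or test compound at 5 or 7.5 μM for 24 h. Lysis was in RIPA with protease/phosphatase inhibitors, with BCA protein assay. Equal protein was run on 8–12% SDS-PAGE and transferred to nitrocellulose. Blots were blocked in 5% milk/TBST, probed overnight at 4 °C (ERK, pERK, AKT, pAKT, S6, pS6, PARP), then HRP secondary 1 h, ECL. Bands were normalised to β-actin (n = 2).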
# AGS cells = test: Annexin V-FITC/PI apoptosis detection assay, AGS cells; format: cell-based; conditions: AGS, 0, 2.5, and 5 μM, 24 h, flow cytometry
# How it was run: (§3)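 AGS or MKN1 cells were seeded at 3–5 × 10^5 cells/well in 6-well plates and grown overnight. They were treated with test compound at 0, 2.5 or 5 μM for 24 h. Cells were harvested, PBS-washed and resuspended in 1X binding buffer.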
# [3] = test system: MKN1 (KRAS wild-type) cells; test: Annexin V-FITC/PI apoptosis detection assay, MKN1 cells; format: cell-based; conditions: MKN1, 0, 2.5, and 5 μM, 24 h, flow cytometry
# How it was run: as §3
# [4] = test system: KRAS downstream proteins, including PARP, in MKN1 cells; test: Immunoblotting of KRAS downstream signals and PARP, MKN1 cells; format: cell-based; conditions: MKN1, 5 or 7.5 μM, 24 h
# How it was run: as §2
# [5] = molecular target: KRAS-GTP (active KRAS) in MKN1 cells (Homo sapiens, UniProt P01116); test: GST-RBD pulldown assay, MKN1 cells; format: cell-based; conditions: MKN1, 5 or 7.5 μM, 24 h
# How it was run: as §1
IC50 (SNU1197 (G12D)) [µM],IC50 (AsPC1 (G12D)) [µM],IC50 (AGS (G12D)) [µM],KRAS-GTP levels [1],KRAS-GTP protein expression [5],Structure (SMILES),IC50 (Hek293 (Normal)) [µM],body weight change during treatment (AsPC1 tumor),TGI (tumor growth inhibition) (AsPC1 tumor; day 14) [%],"pERK, pAKT, and pS6 levels [2]",levels of cleaved PARP ([2]; versus DMSO-treated group),proportion of early (LR) and late apoptotic (UR) cells (AGS cells),apoptosis [3],"KRAS downstream proteins, including PARP, expression [4]"
0.037,0.062,0.0065,–,–,"C#Cc1c(F)ccc2cc(O)cc(-c3ncc4c(N5CC6CCC(C5)N6)nc(OC[C@@]56CCCN5C[C@H](F)C6)nc4c3F)c12 [MRTX1133, reference compound]",19.7,–,–,–,–,–,–,–
3.8 ± 0.8,5.9 ± 0.3,3.2 ± 0.4,significantly downregulated,no protein expression changes,"Cl.c1ccc(CN(Cc2ccccc2)c2nc(N3CCC4(CC3)CNC4)c3ncn(Cc4ccccc4)c3n2)cc1 [PU1-1, N,N,9-tribenzyl-6-(2,7-diazaspiro[3.5]nonan-7-yl)-9H-purin-2-amine hydrogen chloride]",9.2 ± 0.2,no noticeable weight loss,42,significantly decreased,significantly increased,increased,did not show significant apoptosis,no protein expression changes
–,10.9 ± 0.4,3.3 ± 0.6,–,–,"Cc1nc(-c2ccc(Cl)cc2)nc(N2CCC3(CC2)CNC3)c1Cc1ccccc1 [PY1-2, 7-(5-benzyl-2-(4-chlorophenyl)-6-methylpyrimidin-4-yl)-2,7-diazaspiro[3.5]nonane, 2,2,2-trifluoroacetic acid]",9.1 ± 0.7,–,–,–,–,–,–,–
